The values that follow come from BindingDB's records for doi:10.1021/jm301002f (H. Lee Moffitt Cancer Center and Research Institute, 2012).

The structures appear in SMILES notation. Residues, ends and D or L forms follow the SMILES beside them. *: point of attachment. Propyl(2R-PamO,3-PamO) = CCCCCCCCCCCCCCCC(=O)OC[C@H](C*)OC(=O)CCCCCCCCCCCCCCC; X1 = CC(=O)NCCCOCCOCCOCCCNC(=O)COCC(=O)*

Test [1] addresses T1, Toll-like receptor 2 (Homo sapiens, UniProt O60603). Description: Displacement of Eu-DTPA from human TLR2 expressed in SU.86.86 cells after 1 hr.
The target in test [2] is T1, Toll-like receptor 2. Put plainly: Agonist activity at human TLR2 expressed in HEK293 cells assessed as induction of NF-kappaB signaling after 24 hrs by luminescence based luciferase reporter gene assay.
Test [3] concerns the target T1, Toll-like receptor 2. Description: Displacement of Eu-DTPA from human TLR2 expressed in HEK293 cells after 1 hr. The procedure, abridged: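 Live-cell europium TRF competition binding in HEK-293/hTLR2 (poly-D-lysine plates) or SU.86.86 cells grown 2 days to ~80% confluence. Unlabeled ligand 1 μM to 0.01 nM plus 90 nM Eu-DTPA-labeled tracer, 1 h at 37°C; three washes, enhancement solution 30 min at 37°C, read at 340 nm excitation/615 nm emission with time delay.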

T1 sequence (O60603 whole entry): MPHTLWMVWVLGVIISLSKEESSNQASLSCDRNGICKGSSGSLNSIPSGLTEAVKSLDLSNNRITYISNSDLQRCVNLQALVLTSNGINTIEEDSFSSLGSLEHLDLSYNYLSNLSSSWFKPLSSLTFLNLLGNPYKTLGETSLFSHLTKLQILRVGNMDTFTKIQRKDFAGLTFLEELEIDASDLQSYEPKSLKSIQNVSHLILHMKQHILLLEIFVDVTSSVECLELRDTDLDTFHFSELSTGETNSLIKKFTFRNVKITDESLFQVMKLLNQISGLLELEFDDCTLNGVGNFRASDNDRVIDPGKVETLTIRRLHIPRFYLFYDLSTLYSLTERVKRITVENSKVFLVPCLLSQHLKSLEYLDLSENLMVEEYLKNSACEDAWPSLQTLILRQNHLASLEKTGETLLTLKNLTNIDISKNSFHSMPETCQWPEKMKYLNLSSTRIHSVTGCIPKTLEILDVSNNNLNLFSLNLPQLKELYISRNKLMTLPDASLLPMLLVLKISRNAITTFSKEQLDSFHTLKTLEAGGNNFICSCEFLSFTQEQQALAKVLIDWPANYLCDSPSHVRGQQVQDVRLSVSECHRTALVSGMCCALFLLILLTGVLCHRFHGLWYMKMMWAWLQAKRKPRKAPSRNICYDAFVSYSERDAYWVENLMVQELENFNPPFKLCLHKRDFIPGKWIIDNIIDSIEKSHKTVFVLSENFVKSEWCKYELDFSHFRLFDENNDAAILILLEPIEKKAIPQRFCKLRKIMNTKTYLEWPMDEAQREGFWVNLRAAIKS

Regarding `CCCCCCCCCCCCCCCC(=O)OCC(CSCC(NC(=O)COCC(=O)NCCCOCCOCCOCCCNC(=O)CCSC1CC(=O)N(CCNC(=O)CCCCC[N+]2=C(/C=C/C=C/C=C3/Cc4cc(S(=O)(=O)O)ccc4N3CC)Cc3cc(S(=O)(=O)[O-])ccc32)C1=O)C(=O)NCC(=O)NC(CO)C(=O)NCCCOCCOCCOCCCNC(=O)COCC(N)=O)OC(=O)CCCCCCCCCCCCCCC` (centres undefined), the Ki in test [1] was 67 nM; in test [3], 11 nM. Also, the 50% effective concentration (EC50) in test [2] is 34 nM.
On to `CCCCCCCCCCCCCCCC(=O)OC[C@H](CSC[C@H](NC(=O)COCC(=O)NCCCOCCOCCOCCCNC(C)=O)C(=O)N[C@@H](CO)C(=O)N[C@@H](CCCNC(=N)N)C(=O)N[C@@H](Cc1ccccc1)C(=O)N[C@@H](CC(=O)O)C(=O)N[C@@H](CCC(=O)O)C(=O)N[C@@H](CC(=O)O)C(=O)N[C@@H](CC(=O)O)C(=O)N[C@@H](CC(C)C)C(=O)N[C@@H](CCC(=O)O)C(N)=O)OC(=O)CCCCCCCCCCCCCCC` (X1-C(Propyl(2R-PamO,3-PamO))SRFDEDDLE-NH2), for which the EC50 in test [2] turned out to be 25 nM.
